Data set [1] can be described thus: Antiplatelet activity in human platelet rich plasma assessed as inhibition of PGE2/collagen-induced aggregation preincubated at 100 nM after 10 mins by light transmission aggregometry. The data set is classed as functional. Put shortly:
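Human platelet-rich plasma preincubated 10 min with ligand at 100 nM. Aggregation then triggered by collagen 0.25 μg/mL plus PGE2 1 μM. Read by light transmission aggregometry against unspiked PRP.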

The target of data set [2] is T1, Prostaglandin E2 receptor EP3 subtype (Homo sapiens, UniProt P43115).
T1 sequence (P43115 whole entry): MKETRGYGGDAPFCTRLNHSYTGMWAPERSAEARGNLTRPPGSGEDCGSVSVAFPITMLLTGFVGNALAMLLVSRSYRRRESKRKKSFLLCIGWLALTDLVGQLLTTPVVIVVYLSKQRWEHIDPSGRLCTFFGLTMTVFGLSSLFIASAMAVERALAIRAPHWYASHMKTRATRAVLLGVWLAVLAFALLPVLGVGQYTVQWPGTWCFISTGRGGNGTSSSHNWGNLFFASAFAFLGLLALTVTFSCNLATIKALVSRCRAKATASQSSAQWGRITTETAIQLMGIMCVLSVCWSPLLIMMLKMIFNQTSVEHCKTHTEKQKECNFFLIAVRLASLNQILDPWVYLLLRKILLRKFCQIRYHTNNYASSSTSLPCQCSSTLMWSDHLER
As to the kind of experiment: Displacement of [3H]PGE2 from human EP3R expressed in chem1 cells after 2hrs by beta counting. Type of data set: cell-based. Put shortly: (§1)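 Radioligand competition binding with [3H]PGE2 on recombinant human EP1, EP2, EP3 or EP4 receptor membrane preparations (ChemiSCREEN). Ki reported ± SEM.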

Data set [3] has as its target Prostaglandin E2 receptor EP4 subtype (Homo sapiens, UniProt P35408). Description: Displacement of [3H]PGE2 from human EP4R expressed in chem1 cells after 2hrs by beta counting. The data set is classed as cell-based. In short, it runs like this: as §1
On the technique in general: Loss of bound radioactivity is the signal in a displacement assay; it reports binding, not function.

Data set [4] concerns the target T2, Prostaglandin E2 receptor EP1 subtype (Homo sapiens, UniProt P34995).
T2 sequence (P34995 whole entry): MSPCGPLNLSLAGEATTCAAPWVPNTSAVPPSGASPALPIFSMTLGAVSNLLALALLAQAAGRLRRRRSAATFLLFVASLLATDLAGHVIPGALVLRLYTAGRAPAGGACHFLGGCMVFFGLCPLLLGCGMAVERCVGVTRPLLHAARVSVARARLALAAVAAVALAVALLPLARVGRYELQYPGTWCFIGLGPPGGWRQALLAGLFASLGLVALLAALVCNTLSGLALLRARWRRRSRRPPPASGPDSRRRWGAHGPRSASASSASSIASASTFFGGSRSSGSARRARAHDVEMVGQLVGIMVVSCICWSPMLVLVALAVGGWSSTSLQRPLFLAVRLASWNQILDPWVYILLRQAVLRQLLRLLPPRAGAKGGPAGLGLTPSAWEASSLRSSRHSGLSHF
Description: Displacement of [3H]PGE2 from human EP1R expressed in chem1 cells after 2hrs by beta counting. Type of data set: cell-based. In short, it runs like this: as §1

Data set [5] addresses Prostaglandin E2 receptor EP2 subtype (Homo sapiens, UniProt P43116). Description: Displacement of [3H]PGE2 from human EP2R expressed in chem1 cells after 2hrs by beta counting. Type of data set: cell-based. Put shortly:
as §1

Data set [6] concerns the target T3, Prostaglandin E2 receptor EP3 subtype (Homo sapiens) (UniProt P43115).
T3 sequence (whole entry): T1 sequence (P43115 whole entry)
As to the kind of experiment: Binding affinity to EP3R in human HT-29 cytoplasm at 3 uM measured 72 hrs post FBS withdrawal by fluorescence microscopy. Put shortly:
(§2)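 HT-29 colon adenocarcinoma cells. EP3R expression induced by 72 h FBS withdrawal; FBS-cultured cells served as control. Ligand incubated 1 h, or 24 h for the longer time point. Blue-emitting ligands used at 3 μM with propidium iodide counterstain. Red ligand used at 300 nM with DAPI nuclear stain. For displacement, ligand was followed by 3-fold excess competitor (9 μM or 900 nM) for 1 h. Read by confocal microscopy.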

In data set [7] the target is T3, Prostaglandin E2 receptor EP3 subtype (Homo sapiens). As to the kind of experiment: Binding affinity to EP3R in human HT-29 cells cultured in absence of FBS at 3 uM after 1 hr by fluorescence microscopy in presence of 3-fold excess of (E)-3-(2-((E)-3-(4-(Benzyloxy)-3- methoxyphenyl)prop-1-enyl)phenyl)acrylic acid. Type of data set: cell-based. In short, it runs like this:
as §2

For data set [8], the target named is T4, Prostaglandin E2 receptor EP3 subtype (Mus musculus) (UniProt P30557).
T4 sequence (whole entry): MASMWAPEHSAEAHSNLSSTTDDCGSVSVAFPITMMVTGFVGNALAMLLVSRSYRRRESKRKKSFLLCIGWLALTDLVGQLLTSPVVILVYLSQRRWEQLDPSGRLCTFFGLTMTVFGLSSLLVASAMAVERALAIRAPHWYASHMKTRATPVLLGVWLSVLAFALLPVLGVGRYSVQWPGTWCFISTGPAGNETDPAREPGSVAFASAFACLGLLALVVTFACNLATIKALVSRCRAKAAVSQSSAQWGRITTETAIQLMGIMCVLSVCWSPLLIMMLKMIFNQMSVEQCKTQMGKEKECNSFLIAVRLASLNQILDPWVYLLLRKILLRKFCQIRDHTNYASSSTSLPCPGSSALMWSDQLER
As to the kind of experiment: Binding affinity to EP3R in C57bl6 mouse kidney arterial smooth muscle cells at 1 uM after 1 hr by fluorescence imaging. In short, it runs like this:
(§3)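 Kidney tissue from C57Bl6 wild-type and EP3−/− mice incubated 1 h with 1 μM red pyryllium-labelled ligand. Imaged by confocal laser scanning fluorescence microscopy. Renal artery autofluorescence recorded separately.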

For data set [9], the system named is Kidney. Description: Drug uptake in EP3R-/- mouse kidney at 1 uM after 1 hr by fluorescence imaging. Type of data set: ADME, tissue-based. In short, it runs like this:
as §3

The target of data set [10] is T3, Prostaglandin E2 receptor EP3 subtype (Homo sapiens). As to the kind of experiment: Induction of EP3R-mediated platelet activation in human platelet rich plasma at 5 uM after 10 mins by FACS analysis.
Data set [11] has the same target. As to the kind of experiment: Binding affinity to EP3R in human brain cerebral cortex at 1 uM after 1 hr by fluorescence imaging. The data set is classed as tissue-based. Put shortly:
(§4)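 Human cerebral cortex and globus pallidus sections incubated 1 h with 1 μM red pyryllium ligand. For displacement, 100 μM competitor was added. Imaged by confocal fluorescence microscopy.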

The target is the same in data set [12]. Description: Binding affinity to EP3R in human platelet at 1 uM after 1 hr by fluorescence imaging in presence of 1 mM (E)-3-(2-((E)-3-(4-(Benzyloxy)-3- methoxyphenyl)prop-1-enyl)phenyl)acrylic acid. Put shortly:
(§5)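 Fixed human platelets on flow-chamber slides incubated 1 h with 1 μM red fluorescent ligand. For displacement, 1 mM competitor was added. Read by fluorescence imaging.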

Data set [13] has the same target. Description: Binding affinity to EP3R in human HT-29 cells cultured in absence of FBS at 300 nM after 1 hr by fluorescence microscopy in presence of 3-fold excess of (E)-3-(2-((E)-3-(4-(Benzyloxy)-3- methoxyphenyl)prop-1-enyl)phenyl)acrylic acid. Type of data set: cell-based. In short, it runs like this:
as §2

The target is the same in data set [14]. Description: Binding affinity to EP3R in human HT-29 cells cultured in absence of FBS at 300 nM after 24 hrs by fluorescence microscopy. Type of data set: cell-based. Put shortly: as §2
Data set [15] has the same target. Description: Binding affinity to EP3R in human HT-29 cells cultured in absence of FBS at 300 nM after 1 hr by fluorescence microscopy. Type of data set: cell-based. Put shortly: as §2
Data set [16] shares this target. As to the kind of experiment: Binding affinity to EP3R in human brain globus pallidus at 1 uM after 1 hr by fluorescence imaging. The data set is classed as tissue-based. In short, it runs like this:
as §4

The target of data set [17] is T4, Prostaglandin E2 receptor EP3 subtype (Mus musculus). Description: Binding affinity to EP3R in C57bl6 mouse cortical collecting tubuli epithelial cells at 1 uM after 1 hr by fluorescence imaging. The data set is classed as cell-based. Conditions: Epithelial cell. In short, it runs like this:
as §3

For data set [18], the target named is T3, Prostaglandin E2 receptor EP3 subtype (Homo sapiens). Description: Binding affinity to EP3R in human platelet rich plasma preincubated at 5 uM for 10 mins by FACS analysis. Put shortly:
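Human platelet-rich plasma preincubated 10 min with 5 μM red fluorescent ligand. Analysed by flow cytometry (FACS) in the red channel against untreated PRP. Scatter cloud inspected as a check on platelet activation.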
A general note: A flow cytometer gives signals particle by particle.

Data set [19] has the same target. Description: Binding affinity to EP3R in human brain globus pallidus at 1 uM after 1 hr by fluorescence imaging in presence of 100-fold excess of (E)-3-(2-((E)-3-(4-(Benzyloxy)-3- methoxyphenyl)prop-1-enyl)phenyl)acrylic acid. Type of data set: tissue-based. Put shortly:
as §4

For data set [20] the target is unchanged. Description: Binding affinity to EP3R in human brain cerebral cortex at 1 uM after 1 hr by fluorescence imaging in presence of 100-fold excess of (E)-3-(2-((E)-3-(4-(Benzyloxy)-3- methoxyphenyl)prop-1-enyl)phenyl)acrylic acid. Type of data set: tissue-based. Put shortly:
as §4

For data set [21] the target is unchanged. As to the kind of experiment: Induction of EP3R internalization in human HT-29 cells cultured in absence of FBS at 300 nM after 24 hrs by fluorescence microscopy. Type of data set: cell-based. In short, it runs like this: as §2
Data set [22] shares this target. As to the kind of experiment: Binding affinity to EP3R in human platelet at 1 uM after 1 hr by fluorescence imaging. Put shortly:
as §5

Structures are written as SMILES. Active and inactive are the calls of the source. No cut-off for these calls is given here.

Chain of Prostaglandin E2 receptor EP2 subtype (P43116 whole entry): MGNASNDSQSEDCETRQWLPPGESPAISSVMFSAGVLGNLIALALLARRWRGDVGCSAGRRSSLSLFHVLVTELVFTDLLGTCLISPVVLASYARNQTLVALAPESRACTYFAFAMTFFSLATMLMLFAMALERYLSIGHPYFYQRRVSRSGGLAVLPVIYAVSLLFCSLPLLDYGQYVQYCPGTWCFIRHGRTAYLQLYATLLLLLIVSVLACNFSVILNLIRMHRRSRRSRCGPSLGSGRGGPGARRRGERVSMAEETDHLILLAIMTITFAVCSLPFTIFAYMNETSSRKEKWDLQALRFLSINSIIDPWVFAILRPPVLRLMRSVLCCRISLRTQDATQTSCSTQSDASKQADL
Chain of Prostaglandin E2 receptor EP4 subtype (P35408 whole entry): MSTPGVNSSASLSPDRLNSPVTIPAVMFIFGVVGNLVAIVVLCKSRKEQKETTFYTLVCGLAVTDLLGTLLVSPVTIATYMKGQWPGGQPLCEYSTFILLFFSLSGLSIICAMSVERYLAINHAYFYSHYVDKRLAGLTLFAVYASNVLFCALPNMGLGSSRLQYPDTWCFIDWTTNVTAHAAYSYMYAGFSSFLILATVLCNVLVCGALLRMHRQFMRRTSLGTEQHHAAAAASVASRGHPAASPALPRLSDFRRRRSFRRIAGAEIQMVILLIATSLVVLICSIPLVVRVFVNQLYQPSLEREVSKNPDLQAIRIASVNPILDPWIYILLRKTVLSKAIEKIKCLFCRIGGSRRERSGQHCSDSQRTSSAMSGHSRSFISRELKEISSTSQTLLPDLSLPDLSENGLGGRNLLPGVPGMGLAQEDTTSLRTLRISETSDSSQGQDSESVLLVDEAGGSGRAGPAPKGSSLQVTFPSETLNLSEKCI

Broadly, the inhibition is the change of the read-out against control, counted positive when it falls. Usually Ki stands for a dissociation constant, usually derived from enzyme kinetics or from competition with a known ligand. Higher therefore signals lower affinity. On to `COc1cc(C/C=C/c2ccccc2/C=C/C(=O)O)ccc1OCCNC(=S)Nc1ccc(-c2c3ccc(=O)cc-3oc3cc(O)ccc23)c(C(=O)O)c1`, for which, in [1], the inhibition at 0.1 µM turned out to be 40%. This compound also gave a Ki in [2] of 678 nM.
Turning to `COc1cc(C/C=C/c2ccccc2/C=C/C(=O)NS(=O)(=O)c2cccs2)ccc1OCCn1cc2ccccc2c1C#N`, the Ki was found to be 9450 nM in data set [3], 20300 nM in data set [4], 10800 nM in [5] and 26 nM in [2]. The inhibition at 0.1 µM in data set [1] was determined as 40%. The compound also came in with an Activity in data set [6] of 55%.
As to `COc1cc(C/C=C/c2ccccc2/C=C/C(=O)O)ccc1OCC[n+]1c(C)cc(/C=C/c2ccc(N(C)C)cc2)cc1C`, the inhibition at 0.1 µM in data set [1] came out at 40%. In data set [2], this compound returned a Ki of 218 nM.
In the case of `COc1cc(C/C=C/c2ccccc2/C=C/C(=O)NS(=O)(=O)c2cccs2)ccc1OCc1ccccc1`, the Ki in data set [3] stood at 4300 nM; in data set [4], 2440 nM; in data set [5], 2410 nM. Besides, the inhibition at 0.1 µM in data set [1] turned out to be 40%.
`COc1cc(C/C=C/c2ccccc2/C=C/C(=O)O)ccc1OCCNc1ccc([N+](=O)[O-])cc1[N+](=O)[O-]`: the inhibition at 0.1 µM in [1] amounted to 40%. The compound further came in with an inhibition constant (Ki) in [2] of 23.4 nM. Also, the Activity in data set [6] is 60%.
Take `COc1cc(C/C=C/c2ccccc2/C=C/C(=O)O)ccc1OCc1ccccc1`: the figures for the Ki in [3], in data set [4] and in [5] were 6310 nM, 151000 nM and 1730 nM, respectively. For the same compound, the inhibition at 0.1 µM in [1] is 40%.
`COc1cc(C/C=C/c2ccccc2/C=C/C(=O)O)ccc1OCCn1cc2ccccc2c1C#N`: the Ki is 3180 nM in data set [3], 16000 nM in [4], 4260 nM in [5] and 18 nM in [2]. In addition, the inhibition at 0.1 µM in [1] is 40%. In addition, the result in [7] was inactive. This compound displayed an Activity in data set [6] of 58%.
As to `COc1cc(C/C=C/c2ccccc2/C=C/C(=O)O)ccc1OCCN`, the inhibition at 0.1 µM in [1] is 40%. Also, in [2], the Ki turned out to be 1500 nM.
Consider `COc1cc(C/C=C/c2ccccc2/C=C/C(=O)O)ccc1OCC[n+]1c(C)cc(/C=C/C=C/c2ccc(N(C)C)cc2)cc1C.F[B-](F)(F)F`, for which the outcome in [8], in data set [11], in data set [14], in data set [15], in [16] and in data set [17] was Active. Besides, the outcome in [22] was Active. Also, the Drug uptake entry in data set [9] was “Not Active”. Also, the outcome in data set [10], in [12], in [13], in [19], in [20] and in [21] was inactive. Further, the Ki in data set [3] is 902 nM; in [4], 68600 nM; in data set [5], 2940 nM; in data set [2], 135 nM. The inhibition at 0.1 µM in data set [1] is 40%. The compound also had an Activity in [18] of 50%.
Take `COc1cc(C/C=C/c2ccccc2/C=C/C(=O)O)ccc1OCCNC(=S)Nc1ccc(C(=O)O)c(-c2c3ccc(=O)cc-3oc3cc(O)ccc23)c1`: the inhibition at 0.1 µM in [1] turned out to be 40%. The Ki in data set [2] came to 1260 nM.

Source of the values: ChEMBL document CHEMBL2163225, “Fluorescent Human EP3 Receptor Antagonists” (ACS Med Chem Lett, 2012).
